Experimental data published in ChEMBL document CHEMBL1140859, “Design and synthesis of some thiazolyl and thiadiazolyl derivatives of antipyrine as potential non-acidic anti-inflammatory, analgesic and antimicrobial agents” (Bioorg Med Chem, 2009).
Converted amounts (≈) assume the structure as drawn.

How the values were obtained:
Staphylococcus aureus = assay: Antimicrobial activity against Staphylococcus aureus ATCC 6538 after 24 hrs by twofold serial dilution method; format: functional; conditions: ATCC 6538, 24 h
Outline: (§1)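 Broth microdilution in Müller–Hinton broth on compounds with agar-diffusion inhibition zones ≥14 mm (disks with 1 mg/mL in DMSO, 37 °C, 24 h, triplicate).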

Rattus norvegicus [1] = assay: Antiinflammatory activity against formalin-induced paw edema in anaesthetized Albino rat acute inflammatory model at 20 mg/kg, po dosed 1 hr before formalin challenge assessed after 1 hr; format: functional
Outline: (§2)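 Rats in groups of five plus control; test compounds 20 mg/kg po, diclofenac Na 10 mg/kg po, given 1 h before 0.1 mL 2% formalin injected subplantar into left hind paw under light ether anaesthesia. Paw volume by water plethysmometer at 0 and 1, 2, 3, 4 h after formalin; % anti-inflammatory activity versus control; mean ± SE, N = 5.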

Rattus norvegicus [2] = assay: Analgesic activity in Albino rat assessed as tail withdrawal response at 20 mg/kg, po after 2 hrs; format: functional
Outline: (§3)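 Male albino rats, 120–150 g, groups of five plus untreated control; test compounds 20 mg/kg po, diclofenac Na 10 mg/kg po. Tail immersed in 55 °C water; withdrawal reaction time read 1, 2 and 3 h after dosing; percentage increase in reaction time over basal computed; mean ± SE of five animals.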

Rattus norvegicus [3] = assay: Antiinflammatory activity against formalin-induced paw edema in anaesthetized Albino rat sub-acute inflammatory model at 20 mg/kg, po for 7 days measured on day 8; format: functional
Outline: (§4)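 Sub-acute paw edema: test compounds 20 mg/kg po daily for 7 days, diclofenac Na 10 mg/kg po; 0.1 mL 2% formalin injected subplantar into left hind paw under light ether anaesthesia on days 1 and 3, 1 h after dosing. Paw volume measured on day 1 and day 8; % anti-inflammatory activity; N = 5 rats.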

Rattus norvegicus [4] = assay: Analgesic activity in Albino rat assessed as tail withdrawal response at 20 mg/kg, po after 1 hr; format: functional; outline: as §3
Rattus norvegicus [5] = assay: Antiinflammatory activity against turpentine oil-induced granuloma pouch in anaesthetized Albino rat sub-acute inflammatory model at 20 mg/kg, po 1 hr before turpentine oil challenge for 7 days assessed after 8 days; format: functional
Outline: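 Dorsal subcutaneous pouch made in ether-anaesthetised rats with 2 mL air, then 0.5 mL turpentine oil. Test compounds 20 mg/kg po, diclofenac Na 10 mg/kg po, started 1 h before turpentine and continued 7 days. Exudate aspirated on day 8 under anaesthesia; volume measured; % inhibition = (Vcontrol − Vtreated)/Vcontrol × 100; N = 5.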

Bacillus subtilis = assay: Antimicrobial activity against Bacillus subtilis NRRL B-14819 after 24 hrs by twofold serial dilution method; format: functional; outline: as §1
Rattus norvegicus [6] = assay: Antiinflammatory activity against formalin-induced paw edema in anaesthetized Albino rat acute inflammatory model at 20 mg/kg, po dosed 1 hr before formalin challenge assessed after 3 hrs; format: functional; outline: as §2
Rattus norvegicus [7] = assay: Antiinflammatory activity against formalin-induced paw edema in anaesthetized Albino rat sub-acute inflammatory model at 20 mg/kg, po measured on day 1; format: functional; outline: as §4
Rattus norvegicus [8] = assay: Analgesic activity in Albino rat assessed as tail withdrawal response at 20 mg/kg, po after 3 hrs; format: functional; outline: as §3
Rattus norvegicus [9] = assay: Antiinflammatory activity against formalin-induced paw edema in anaesthetized Albino rat acute inflammatory model at 20 mg/kg, po dosed 1 hr before formalin challenge assessed after 2 hrs; format: functional; outline: as §2
Rattus norvegicus [10] = assay: Antiinflammatory activity against formalin-induced paw edema in anaesthetized Albino rat acute inflammatory model at 20 mg/kg, po dosed 1 hr before formalin challenge assessed after 4 hrs; format: functional; outline: as §2
Rattus norvegicus [11] = assay: Toxicity in Albino rat assessed as induction of gastric ulceration at 300 mg/kg, po twice a day after 2 hrs; format: organism-based, Stomach; parameters: dose 300 mg/kg, route oral; conditions: in vivo
Outline: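 Male albino rats (180–200 g), five per group, fasted 12 h with water ad libitum. Oral dosing at 300 mg/kg; the results text gives two doses at a 2 h interval, while the methods give two equal doses at 0 and 12 h over three days. Controls received 1% gum acacia orally. Rats were killed with ether 6 h after the last dose, and stomachs were inspected grossly for ulceration and hyperemia.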

[12] = Acute toxicity in Albino rat after 24 hrs; format: organism-based; conditions: in vivo, read-out: ALD50
Outline: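 Male rats, 180–200 g, groups of five, fasted 24 h before dosing; compounds given orally in graded doses of 0.1–3.0 g/kg; mortality recorded at each dose level after 24 h to estimate approximate acute lethal dose (ALD50).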

Escherichia coli = assay: Antimicrobial activity against Escherichia coli ATCC 25922 after 24 hrs by twofold serial dilution method; format: functional; conditions: ATCC 25922, 24 h; outline: as §1
Pseudomonas aeruginosa = assay: Antimicrobial activity against Pseudomonas aeruginosa ATCC 27853 after 24 hrs by twofold serial dilution method; format: functional; conditions: ATCC 27853, 24 h; outline: as §1
Klebsiella pneumoniae = assay: Antimicrobial activity against Klebsiella pneumoniae clinical isolate after 24 hrs by twofold serial dilution method; format: functional; outline: as §1
Micrococcus luteus = assay: Antimicrobial activity against Micrococcus luteus ATCC 21881 after 24 hrs by twofold serial dilution method; format: functional; conditions: ATCC 21881, 24 h; outline: as §1

SMILES	MIC (Staphylococcus aureus)	Activity (Rattus norvegicus [1])	Activity (Rattus norvegicus [2])	Activity (Rattus norvegicus [3])	Activity (Rattus norvegicus [4])	Activity (Rattus norvegicus [5])	MIC (Bacillus subtilis)	Activity (Rattus norvegicus [6])	Activity (Rattus norvegicus [7])	Activity (Rattus norvegicus [8])	Activity (Rattus norvegicus [9])	Activity (Rattus norvegicus [10])	Activity (Rattus norvegicus [11])	LD50 at 24 h [12]	MIC (Escherichia coli)	MIC (Pseudomonas aeruginosa)	MIC (Klebsiella pneumoniae)	MIC (Micrococcus luteus)
Cc1c(NC(=O)CSc2nnc(NC(=S)Nc3ccc(Cl)cc3)s2)c(=O)n(-c2ccccc2)n1C	100 µg/mL (≈ 183 µM)																	
Cc1c(NC(=O)C2=C(N)N(c3ccccc3)C(=C(C#N)C#N)S2)c(=O)n(-c2ccccc2)n1C		26%	46%	32%	27%	62%	100 µg/mL (≈ 213 µM)	38%	40%	72%	40%	40%	Non-toxic	> 3000 mg/kg				
CCOC(=O)/C(C#N)=C1/SC(C(=O)Nc2c(C)n(C)n(-c3ccccc3)c2=O)=C(N)N1c1ccccc1	12.5 µg/mL (≈ 24.2 µM)	30%	50%	31%	32%	53%	12.5 µg/mL (≈ 24.2 µM)	38%	29%	67%	26%	29%	Non-toxic	> 3000 mg/kg	50 µg/mL (≈ 96.8 µM)	50 µg/mL (≈ 96.8 µM)	50 µg/mL (≈ 96.8 µM)	25 µg/mL (≈ 48.4 µM)
Cc1c(NC(=O)c2sc(=S)n(-c3ccc(Cl)cc3)c2N)c(=O)n(-c2ccccc2)n1C							100 µg/mL (≈ 212 µM)											100 µg/mL (≈ 212 µM)
Cc1c(NC(=O)CSc2nnc(NC(=S)Nc3ccccc3)s2)c(=O)n(-c2ccccc2)n1C	100 µg/mL (≈ 195 µM)	26%	43%	20%	27%	19%		21%	23%	46%	31%	26%	Non-toxic	> 3000 mg/kg				
Cc1nc2c(sc(=S)n2-c2ccc(Cl)cc2)c(=O)n1-c1c(C)n(C)n(-c2ccccc2)c1=O							100 µg/mL (≈ 202 µM)											100 µg/mL (≈ 202 µM)
Cc1c(NC(=O)c2sc(=S)n(-c3ccccc3)c2NC(=S)Nc2ccccc2)c(=O)n(-c2ccccc2)n1C	50 µg/mL (≈ 87.3 µM)	30%	70%	39%	48%	65%	12.5 µg/mL (≈ 21.8 µM)	41%	40%	82%	37%	40%	Non-toxic	> 3000 mg/kg	50 µg/mL (≈ 87.3 µM)	50 µg/mL (≈ 87.3 µM)	50 µg/mL (≈ 87.3 µM)	50 µg/mL (≈ 87.3 µM)
Cc1c(NC(=O)/C(C#N)=C2\SC=C(c3ccc(Cl)cc3)N2c2ccccc2)c(=O)n(-c2ccccc2)n1C	100 µg/mL (≈ 185 µM)	39%	43%	44%	22%	58%		33%	37%	43%	29%	43%	Non-toxic	> 3000 mg/kg				
Cc1c(NC(=O)/C(C#N)=C2\SC=C(c3ccc(Cl)cc3)N2c2ccc(Cl)cc2)c(=O)n(-c2ccccc2)n1C		35%	64%	39%	34%	60%	100 µg/mL (≈ 174 µM)	41%	29%	58%	40%	29%	Non-toxic	> 3000 mg/kg				
Cc1c(NC(=O)CSc2nnc(N)s2)c(=O)n(-c2ccccc2)n1C		26%	71%	39%	42%	62%		49%	29%	76%	43%	38%	Non-toxic	> 3000 mg/kg				
CC(=O)Nc1nnc(SCC(=O)Nc2c(C)n(C)n(-c3ccccc3)c2=O)s1	100 µg/mL (≈ 239 µM)	43%	60%	39%	30%	60%		46%	29%	55%	37%	43%	Non-toxic	> 3000 mg/kg				
Cc1c(NC(=O)c2sc(=S)n(-c3ccccc3)c2N)c(=O)n(-c2ccccc2)n1C		35%	50%	34%	19%	50%	100 µg/mL (≈ 229 µM)	41%	20%	67%	37%	43%	Non-toxic	> 3000 mg/kg				
Cc1c(NC(=O)/C(C#N)=C2\SC=C(c3ccc(Br)cc3)N2c2ccccc2)c(=O)n(-c2ccccc2)n1C							100 µg/mL (≈ 171 µM)											
Cc1c(NC(=O)c2sc(=S)n(-c3ccc(Cl)cc3)c2NC(=S)Nc2ccccc2)c(=O)n(-c2ccccc2)n1C	100 µg/mL (≈ 165 µM)																	
Cc1c(NC(=O)c2sc(=S)n(-c3ccc(Cl)cc3)c2NC(=S)Nc2ccc(Cl)cc2)c(=O)n(-c2ccccc2)n1C							100 µg/mL (≈ 156 µM)											
Cc1c(NC(=O)/C(C#N)=C2\SCC(=O)N2c2ccc(Cl)cc2)c(=O)n(-c2ccccc2)n1C	50 µg/mL (≈ 104 µM)						25 µg/mL (≈ 52.1 µM)								25 µg/mL (≈ 52.1 µM)	50 µg/mL (≈ 104 µM)	100 µg/mL (≈ 208 µM)	12.5 µg/mL (≈ 26 µM)
CCOC(=O)Nc1nnc(SCC(=O)Nc2c(C)n(C)n(-c3ccccc3)c2=O)s1		35%	15%	27%	17%	33%	100 µg/mL (≈ 223 µM)	23%	29%	28%	17%	19%	Non-toxic	> 3000 mg/kg				
Cc1c(NC(=O)c2sc(=S)n(-c3ccc(Cl)cc3)c2NC(=O)Nc2ccccc2)c(=O)n(-c2ccccc2)n1C		26%	49%	42%	18%	72%	100 µg/mL (≈ 169 µM)	49%	31%	44%	37%	40%	Non-toxic	> 3000 mg/kg				
Cc1c(NC(=O)c2sc(=S)n(-c3ccccc3)c2NC(=S)Nc2ccc(Cl)cc2)c(=O)n(-c2ccccc2)n1C	25 µg/mL (≈ 41.2 µM)						12.5 µg/mL (≈ 20.6 µM)								25 µg/mL (≈ 41.2 µM)	50 µg/mL (≈ 82.3 µM)	50 µg/mL (≈ 82.3 µM)	
CC1(C)S[C@@H]2[C@H](NC(=O)[C@H](N)c3ccccc3)C(=O)N2[C@H]1C(=O)O.O.O.O [AMPICILLIN TRIHYDRATE]	6.25 µg/mL						12.5 µg/mL								6.25 µg/mL	12.5 µg/mL	12.5 µg/mL	12.5 µg/mL
